ChEMBL document CHEMBL1136105, “1,7- and 2,7-naphthyridine derivatives as potent and highly specific PDE5 inhibitors” (Bioorg Med Chem Lett, 2003)

Assays:
Phosphodiesterase 1 = Phosphodiesterase 1 (Homo sapiens, UniProt P54750+Q01064+Q14123); assay: Inhibitory activity against phosphodiesterase-1 (PDE1) isolated from canine lung; type: protein assay, Canis lupus familiaris; details: target entry is the homologue from another species
Procedure, shortened: (§1)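 Enzyme IC50 taken from a logarithmic concentration–inhibition curve of at least four points; each value is the mean of at least two duplicate experiments.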

Phosphodiesterase 6 = assay: Inhibitory activity against Phosphodiesterase 6 isolated from bovine retina; type: protein assay
[1] = molecular target: T1, cGMP-dependent 3',5'-cyclic phosphodiesterase (Bos taurus, UniProt P14099); assay: Inhibitory activity against phosphodiesterase-2 (PDE2) isolated from bovine adrenal gland; type: tissue-based; procedure, shortened: as §1
T1 sequence (P14099 whole entry): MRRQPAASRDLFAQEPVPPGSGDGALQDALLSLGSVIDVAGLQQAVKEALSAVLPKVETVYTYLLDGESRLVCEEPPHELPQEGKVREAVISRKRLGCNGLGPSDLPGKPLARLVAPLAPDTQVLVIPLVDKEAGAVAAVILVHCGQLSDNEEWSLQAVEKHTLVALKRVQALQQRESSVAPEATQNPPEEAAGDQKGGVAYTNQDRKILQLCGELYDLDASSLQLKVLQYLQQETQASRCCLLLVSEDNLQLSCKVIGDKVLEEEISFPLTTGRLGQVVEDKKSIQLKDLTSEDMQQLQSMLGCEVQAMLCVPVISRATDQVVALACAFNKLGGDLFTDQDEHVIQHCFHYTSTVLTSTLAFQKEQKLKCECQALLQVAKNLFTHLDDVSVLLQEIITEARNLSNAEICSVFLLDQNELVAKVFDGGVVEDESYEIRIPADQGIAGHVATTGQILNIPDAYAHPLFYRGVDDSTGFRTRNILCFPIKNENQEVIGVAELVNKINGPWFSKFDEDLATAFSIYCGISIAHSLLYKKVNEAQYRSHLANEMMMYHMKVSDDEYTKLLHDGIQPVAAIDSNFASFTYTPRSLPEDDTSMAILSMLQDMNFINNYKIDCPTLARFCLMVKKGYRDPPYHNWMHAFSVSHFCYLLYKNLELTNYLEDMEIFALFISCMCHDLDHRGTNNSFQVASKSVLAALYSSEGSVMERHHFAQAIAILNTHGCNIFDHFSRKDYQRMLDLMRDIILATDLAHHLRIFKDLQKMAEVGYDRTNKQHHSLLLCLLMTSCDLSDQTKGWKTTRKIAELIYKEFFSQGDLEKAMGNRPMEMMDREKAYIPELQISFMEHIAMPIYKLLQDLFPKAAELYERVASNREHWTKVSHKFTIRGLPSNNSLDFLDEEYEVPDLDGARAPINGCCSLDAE

Phosphodiesterase 4 = Phosphodiesterase 4 (Homo sapiens, UniProt P27815+Q08499+Q07343+Q08493); assay: Inhibitory activity against phosphodiesterase 4 (PDE4) isolated from canine lung; type: protein assay, Canis lupus familiaris; details: target entry is the homologue from another species; procedure, shortened: as §1
Phosphodiesterase 3 = Phosphodiesterase 3 (Homo sapiens, UniProt Q14432+Q13370); assay: Inhibitory activity against phosphodiesterase-3 (PDE3) isolated from canine heart; type: protein assay, Canis lupus familiaris; details: target entry is the homologue from another species; procedure, shortened: as §1
Oryctolagus cuniculus = organism: Oryctolagus cuniculus; assay: Relaxant effect on rabbit corpus cavernosum; type: functional
[2] = molecular target: cGMP-specific 3',5'-cyclic phosphodiesterase (Canis lupus familiaris, UniProt O77746); assay: Inhibitory activity against phosphodiesterase 5 (PDE5) isolated from canine lung; procedure, shortened: as §1

Structure (SMILES) | IC50 (Phosphodiesterase 1) [nM] | IC50 (Phosphodiesterase 6) [nM] | IC50 [1] [nM] | IC50 (Phosphodiesterase 4) [nM] | IC50 (Phosphodiesterase 3) [nM] | EC30 (Oryctolagus cuniculus) [nM] | IC50 [2] [nM]
COC(=O)c1c(-c2cc(OC)c(OC)c(OC)c2)c2ccnc(NCCO)c2c(=O)n1Cc1ccnc(C)c1.Cl | 19000 | 280 | 78000 | 450 | 5300 | 14 | 2.6
COC(=O)c1c(-c2cc(OC)c(OC)c(OC)c2)c2ccc(OCc3ccccn3)nc2c(=O)n1-c1ccc(N)cc1.Cl | 40000 | 22 | – | – | – | – | 0.51
COC(=O)c1c(-c2cc(OC)c(OC)c(OC)c2)c2ccc(OCCc3ccccn3)nc2c(=O)n1Cc1ccnc(C)c1 | – | – | – | – | – | – | 1.2
COC(=O)c1c(-c2cc(OC)c(OC)c(OC)c2)c2ccc(NCc3ccccn3)nc2c(=O)n1Cc1ccnc(C)c1.Cl | 41000 | 22 | – | – | – | – | 1.8
COC(=O)c1c(-c2cc(OC)c(OC)c(OC)c2)c2ccc(OCc3ccccn3)nc2c(=O)n1Cc1ccccn1.Cl | 20000 | 230 | – | – | – | – | 11
COC(=O)c1c(-c2cc(OC)c(OC)c(OC)c2)c2ccc(OCc3ncccn3)nc2c(=O)n1Cc1ccnc(C)c1.Cl | > 100000 | 42 | 25000 | 19000 | > 100000 | 37 | 1.9
COC(=O)c1c(-c2cc(OC)c(OC)c(OC)c2)c2ccnc(OCc3ccccn3)c2c(=O)n1Cc1ccnc(C)c1 | 25000 | 4.4 | – | – | – | – | 0.31
COC(=O)c1c(-c2cc(OC)c(OC)c(OC)c2)c2ccc(OCc3cnccn3)nc2c(=O)n1Cc1ccnc(C)c1.Cl | 22000 | 7.7 | – | – | – | – | 0.29
COC(=O)c1c(-c2cc(OC)c(OC)c(OC)c2)c2ccc(OCc3ccccn3)nc2c(=O)n1Cc1ccncc1.Cl | 45000 | 11 | – | – | – | – | 0.38
COC(=O)c1c(-c2cc(OC)c(OC)c(OC)c2)c2ccc(OCc3ccccn3)nc2c(=O)n1Cc1ccnc(C)c1.Cl | 33000 | 8.6 | 40000 | 30000 | > 100000 | 53 | 0.22
COC(=O)c1c(-c2cc(OC)c(OC)c(OC)c2)c2ccnc(OCCc3ccccn3)c2c(=O)n1Cc1ccnc(C)c1.Cl | 20000 | 72 | > 100000 | 50000 | > 100000 | 22 | 0.52
COC(=O)c1c(-c2cc(OC)c(OC)c(OC)c2)c2ccnc(N3CCN(C)CC3)c2c(=O)n1Cc1ccnc(C)c1 | > 100000 | 1400 | – | – | – | – | 94
COC(=O)c1c(-c2cc(OC)c(OC)c(OC)c2)c2ccnc(OCc3ncccn3)c2c(=O)n1Cc1ccnc(C)c1.Cl | > 100000 | 56 | > 100000 | 67000 | > 100000 | 5 | 0.23
CCCc1nn(C)c2c(=O)[nH]c(-c3cc(S(=O)(=O)N4CCN(C)CC4)ccc3OCC)nc12 | – | – | 43000 | – | – | – | –
COC(=O)c1c(-c2cc(OC)c(OC)c(OC)c2)c2ccc(OCc3ccccn3)nc2c(=O)n1Cc1cccnc1.Cl | 12000 | 38 | – | – | – | – | 2.3
COC(=O)c1c(-c2cc(OC)c(OC)c(OC)c2)c2ccc(OCc3ccccn3)cc2c(=O)n1-c1ccc(N)cc1.O=S(=O)(O)O | 3000 | 28 | 9700 | – | – | 7.9 | –
